# Assay outcomes from PubChem.
# An excerpt weighted towards active compounds, which were near 3.5% of everything screened.
# MrgX1 ag: agonists of human MrgX1 receptor, primary screen, HEK293 cells, Fluo-4 calcium flux | Mas-related G-protein coupled receptor member X1 (Homo sapiens), Q96LB2 | Fluo-4 calcium fluorescence, agonist mode; active compounds read high | B-score at 10 µM | actives 0.44% (n = 310,000) | AID 588627, 2011;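 active means calcium response B-score plate-corrected fluorescence ratio at least 3 library SD, with starting fluorescence B-score inside 5 SD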
# Target sequence (Q96LB2 whole entry, looked up): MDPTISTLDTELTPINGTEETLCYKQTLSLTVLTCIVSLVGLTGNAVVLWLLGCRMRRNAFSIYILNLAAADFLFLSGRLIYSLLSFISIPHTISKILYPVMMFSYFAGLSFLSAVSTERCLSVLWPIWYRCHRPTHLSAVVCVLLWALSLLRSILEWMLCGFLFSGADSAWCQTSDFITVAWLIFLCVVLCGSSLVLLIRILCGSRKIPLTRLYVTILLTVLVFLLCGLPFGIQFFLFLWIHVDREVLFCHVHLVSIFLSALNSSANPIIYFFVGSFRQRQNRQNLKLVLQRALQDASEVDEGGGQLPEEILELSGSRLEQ
#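 Assay system: MrgX1-expressing HEK293 cells / Amount: fifteen thousand cells per well / Doses: test compound in the initial addition of three / Timing: cells plated overnight, dye loaded 0.5 h 37 °C, 0.5 h room temperature / Technique: kinetic calcium dye fluorescence, Fluo-4 NW / Control set: positive and negative controls per plate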
# MrgX1 antagonist: antagonists of human MrgX1 receptor, primary screen, HEK293 cells, Fluo-4 calcium flux | BAM8-22 antagonism; active compounds read low | B-score at 10 µM | actives 1.3% (n = 310,000) | AID 588676, 2011;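 active means calcium-response B-score plate-corrected more than 3 library SD below zero, starting fluorescence within 5 deviations, no agonist response on first addition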;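 further: peak minus trough fluorescence over baseline after final BAM8-22 challenge near maximal dose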
# MrgX1 PAM: positive allosteric modulators of MrgX1, primary screen, HEK293 cells, Fluo-4 calcium flux; Mas-related G-protein coupled receptor member X1 (Homo sapiens), Q96LB2; FDSS; active compounds read high; B-score at 10 µM; actives 0.63% (n = 310,000);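 active means plate-corrected calcium response at least 3 library SD above typical, normal starting fluorescence, not activating the receptor alone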;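 further: compound read alongside a low EC10 to EC30 dose of BAM8-22 agonist; peak minus trough fluorescence over baseline measured at the second addition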
# RGS4 block: RGS4 inhibitors, primary screen, cell-based, HEK293 M3R inducible RGS4, calcium flux; Regulator of G-protein signaling 4 (Homo sapiens), P49798; Fluo-4 calcium flux; active compounds read high; triggered by carbachol at its EC20; B-score at 10 µM; actives 0.45% (n = 310,000); AID 463165, 2010;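 active means B-score, a plate-corrected calcium signal, over three deviations above library mean, with baseline fluorescence within five deviations of library mean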;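 further: RGS4 expression induced by doxycycline in cells with stable M3 receptor; B-score is computed from the integrated fluorescence ratio over baseline after carbachol; higher B-score means a larger calcium signal and so more RGS4 inhibition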
# Target sequence (P49798 whole entry, looked up): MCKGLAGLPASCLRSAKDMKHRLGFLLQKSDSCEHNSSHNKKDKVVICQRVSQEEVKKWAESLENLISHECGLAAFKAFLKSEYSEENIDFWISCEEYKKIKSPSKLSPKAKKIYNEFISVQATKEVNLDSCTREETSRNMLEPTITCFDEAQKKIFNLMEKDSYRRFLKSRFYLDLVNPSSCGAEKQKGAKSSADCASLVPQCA
# RGS4 act: RGS4 potentiators or activators, primary screen, cell-based, HEK293 M3R inducible RGS4, calcium flux; carbachol calcium flux Fluo4; active compounds read low; B-score at 10 µM; actives 0.92% (n = 310,000);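 active means B-score of the integrated calcium signal more than 4 SD below the library mean, with starting fluorescence not abnormally high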;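 further: negative B-score means reduced calcium response which marks RGS4 activation or potentiation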
#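 Assay system: HEK293 FlpIn-TREx cells, stable M3R, doxycycline-inducible RGS4 / Probe or stimulus: carbachol, ECmax concentration / Times: overnight RGS4 induction, 30 min dye load 37 °C, 20 min compound RT / Signal: kinetic calcium fluorescence imaging with Fluo4-AM dye, 2 µM / Measure: Agonist-evoked peak-minus-minimum fluorescence over baseline, integrated ratio, B score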
# RGS4 activ val: reduced carbachol calcium response, RGS4-induced M3R cells, confirmation, RGS4 activator project, cell-based, HEK293 M3R/RGS4 inducible, calcium flux, duplicate; actives 89% (n = 1,100); shares compounds with RGS4 act; inhibition, % at 10 µM; carbachol calcium flux Fluo4; AID 602282, 2012;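 active means inhibition above 3 SD of the buffer control wells, cut at about 41% in these data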;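 further: signal is the integrated peak-minus-minimum Fluo4 fluorescence over baseline ratio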
# M3R Ca counter: counter-screen for RGS4 activators: effect in non-induced cells | actives 82% (n = 1,100) | inhibition, % at 10 µM | HEK293 M3R non-induced RGS4, Fluo4 calcium flux; after carbachol challenge at its EC90 | shares compounds with RGS4 act | AID 602283;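 active means inhibition exceeding 3 SD of buffer-only control wells, cut at about 26% in these data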;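 further: percent drop in integrated peak-minus-baseline over baseline Fluo4 ratio after carbachol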
# MrgX1 ag confirm: MrgX1 receptor agonists, duplicate retest, confirmation, HEK293 cells, Fluo-4 calcium flux; shares compounds with MrgX1 ag; Fluo-4 calcium fluorescence, FDSS; activation, % at 10 µM; actives 78% (n = 600); AID 602412, 2012;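 active means calcium signal rise, corrected for plate position, at least 3 library SD high, with starting brightness within 5 such deviations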
# MrgX1 allo conf: MrgX1 positive allosteric modulators, duplicate retest, confirmation, HEK293 cells, Fluo-4 calcium flux. shares compounds with MrgX1 PAM. Fluo-4 calcium fluorescence, FDSS. activation (ratio percentage), % at 10 µM. actives 13% (n = 1,200);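 active means ratio at least 3 SD above the weak peptide control, stable starting fluorescence, no direct agonism earlier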;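 further: compound followed by low BAM8-22 agonist challenge near EC20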
# MrgX1 antag conf: MrgX1 receptor antagonists, duplicate retest, confirmation, HEK293 cells, Fluo-4 calcium flux. actives 19% (n = 2,300). BAM8-22 calcium flux; active compounds read low. shares compounds with MrgX1 antagonist. remaining BAM8-22 calcium response % of control (active compounds read low), % at 10 µM. AID 602420, 2012;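 active means remaining agonist calcium response no higher than 100% minus 3 SD of agonist-only control wells, with starting fluorescence near control levels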;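 further: agonist BAM8-22 given at a near maximal EC90 to ECmax level; peak minus minimum fluorescence divided by baseline after agonist addition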
# HEK293 Ca flux: nonspecific calcium signal in parental HEK293, confirmation, counter-screen for MrgX1 antagonist project, parental HEK293 cells, Fluo-4 calcium flux; fluorescence ratio F(max-min)/F0 at 10 µM; shares compounds with MrgX1 antagonist; Fluo-4 calcium fluorescence, FDSS; actives 2% (n = 4,000); AID 624111, 2012;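 active means duplicate-averaged calcium fluorescence ratio at least three times the standard deviation of buffer wells, a nonspecific response in parental cells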
# HEK293 Ca counter: calcium response in parental HEK293 cells, primary screen, counter-screen for MrgX1 allosteric activator project, cell-based, Fluo-4 calcium flux, duplicate; shares compounds with MrgX1 antagonist; fluorescence ratio F(max-min)/F0 at 10 µM; Fluo-4 fluorescence ratio; active compounds read high; actives 0.4% (n = 4,000);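 active means calcium fluorescence ratio, averaged over duplicates, at least 3 SD of the buffer-well ratio, meaning a nonspecific response in receptor-free cells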;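 further: untransfected parental HEK293 lacking MrgX1 used as counterscreen for MrgX1 allosteric activators; fluorescence change taken during the second addition on a kinetic imager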
# HEK293 Ca cntr2: calcium response in parental HEK293 cells, primary screen, counter-screen for MrgX1 agonist project, cell-based, Fluo-4 calcium flux, duplicate, agonist mode | Fluo-4 calcium fluorescence (FDSS); active compounds read high | AID 624115, 2012 | fluorescence ratio F(max-min)/F0 at 10 µM | shares compounds with MrgX1 antagonist | actives 8.7% (n = 4,000);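 active means calcium fluorescence ratio at least three times the spread of buffer wells, meaning a non-specific response in parental cells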
# The depositor's hits bear a star; i = inactive; . = no result given.
SMILES,MrgX1 ag,MrgX1 antagonist,MrgX1 PAM,RGS4 block,RGS4 act,RGS4 activ val,M3R Ca counter,MrgX1 antag conf,HEK293 Ca flux,HEK293 Ca counter,HEK293 Ca cntr2,others
COc1cc(C(=O)OCc2cc(=O)oc3c(C)c(C)ccc23)ccc1OC(F)F,i,i,i,i,i,.,.,.,.,.,.,
Cc1ccc(NC(=O)C2CCC(CNC(=O)[C@@H]3Cc4ccccc4CN3)CC2)c(C)c1 (stereo not given in full),i,i,i,i,i,.,.,.,.,.,.,
Cc1ccc(OCc2ccc(C(=O)N3CCCC3)o2)cc1C,i,-5.3*,i,i,-7.9*,73*,84*,73%*,i,i,i,
c1ccc(-c2[nH]ncc2CN2CCc3ccccc3C2)cc1,i,i,i,i,i,.,.,.,.,.,.,
Cc1ccc(O)c(C(=O)c2cnc3c(c2)COc2ccccc2-3)c1,i,-10*,i,i,-9.3*,86*,88*,i,i,i,i,
CCOC(=O)c1ccc(NC(=S)N2CCSC2c2ccc(Cl)cc2)cc1 (stereo not given),i,-6.3*,i,i,-8.8*,94*,91*,58%*,i,49*,i,
COc1ccc(NC(=O)c2ccc(Br)c(S(=O)(=O)N3CCOCC3)c2)cc1,i,i,i,i,i,.,.,.,.,.,.,
CC(=O)N(c1ccc(Cl)cc1)c1cn(C(C)=O)c2ccccc12,i,i,i,i,i,.,.,.,.,.,.,
c1ccc(Sc2ccccn2)cc1,i,i,i,i,i,.,.,.,.,.,.,
O=[N+]([O-])c1ccc(Cl)c(S(=O)(=O)Nc2ccc(-c3ccc(N4CCOCC4)nn3)cc2)c1,i,i,i,i,i,.,.,.,.,.,.,
CN(Cc1ccccc1)c1nc2c(c(=O)n(C)c(=O)n2C)n1CCCc1ccccc1,i,i,8.9*,i,-8.5*,75*,84*,.,i,i,i,MrgX1 allo conf=i
CC1=CC(=C(C#N)C#N)c2ccccc2N1C,i,i,i,i,i,.,.,.,.,.,.,
COc1ccccc1C(=O)Nc1nc(-c2ccc(S(=O)(=O)N3CCOCC3)cc2)cs1,i,-8.3*,i,i,-9.6*,92*,58*,51%*,i,i,i,
COC(=O)c1sc(-c2ccc(C(C)(C)C)cc2)cc1NC(=O)CSCC(=O)O,i,-5.3*,i,i,-7.7*,75*,84*,i,i,i,i,
COc1ccc(-c2nc(NC(=O)c3[nH]c(C)c(C(C)=O)c3C)sc2C)cc1,i,-8.5*,i,i,-11*,92*,92*,53%*,i,i,i,
Cc1cc(C(=O)COc2ccccc2[N+](=O)[O-])c(C)n1C1CC1,i,i,i,i,i,.,.,.,.,.,.,
CCN(CC)CC#CCC(O)(c1ccccc1)C1CCCC1 (stereo not given),i,-8.7*,i,i,-7.9*,94*,91*,i,i,i,i,
CCCCc1ccc(N/C(N)=N/c2nc(C)cc(C)n2)cc1,87*,i,i,i,-9.6*,38*,84*,.,i,i,113*,MrgX1 ag confirm=511%*
COc1ccc(Nc2nnc(-c3ccc(O)cc3)c3ccccc23)cc1,i,-8.4*,i,i,-9.3*,82*,43*,i,i,54*,i,
O=S(=O)(Nc1nc2ccc(Cl)cc2s1)c1cccs1,i,i,i,i,i,.,.,.,.,.,.,
CCOC(=O)c1cnc2c(C)cccc2c1NCc1ccco1,i,i,7.6*,i,-12*,92*,94*,.,i,i,i,MrgX1 allo conf=i
